The series is described as follows: Toxicity liver stage against HepG2, at 10uM. In kind it is cell-based. The arrangement: test concentration 10 uM, cell line HepG2-A16-CD81EGFP. To be noted: human, HepG2-A16-CD81EGFP cells; read-out: INHIBITION
The method, boiled down: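 Uninfected HepG2-A16-CD81EGFP cells, 3 × 10^3 per well, 1536-well, plated on prespotted compound at 10 μM final, parasite-free screening media added to match infected plates; puromycin 10 μM positive, DMSO 0.5% negative; run in parallel with 48 h PbLuc assay at 37 °C, 5% CO2; viability by CellTiter-Glo luminescence, normalized to controls.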
With `CCN(CC)S(=O)(=O)c1cc(Br)ccc1OC`, the cytotoxicity at 10 µM was 0.58%.

Regarding `Cc1ccc(CN2CC[C@H](c3nnc(-c4ccco4)o3)C2)cc1`, the cytotoxicity at 10 µM was -2.25%.

Regarding `CN1C(=O)CO[C@H](c2ccc(NC(=O)Cc3cccs3)cc2)[C@H]1CO`, the cytotoxicity at 10 µM amounted to 0.931%.

With `COCC(=O)N1CCN(S(=O)(=O)c2ccccc2)[C@@H](C(=O)OC)C1`, the cytotoxicity at 10 µM stood at 1.03%.

Regarding `CSCC(C)(O)CNS(=O)(=O)c1cccc(Cl)c1` (centres undefined), the cytotoxicity at 10 µM is -0.396%.

For the compound `O=C(c1cscn1)N1CCC2(CCCN(CCOc3ccccc3)C2)C1` (centres undefined), the cytotoxicity at 10 µM came to 1.38%.

Consider `COCCCN1CC2(CCCCN2C(C)=O)CC1=O` (centres undefined), for which the cytotoxicity at 10 µM stood at 16.3%.

Regarding `Cc1ncnc2c1CCN(C(=O)c1ccsc1)CC2`, the cytotoxicity at 10 µM is -0.443%.

On to `COC(=O)CNC(=O)CSCc1nc(O)c2cc(C)sc2n1`, for which the cytotoxicity at 10 µM is 1.45%.

Turning to `COCCN(Cc1ccoc1)C(=O)c1ccccc1Cl`, the cytotoxicity at 10 µM was determined as 9.12%.

With `CCOc1ccc(-n2nnc(C(=O)O)c2-c2ccccn2)cc1`, the cytotoxicity at 10 µM was -9.31%.

On to `CNC(=O)[C@@]12CCC3(CCN(S(C)(=O)=O)CC3)[C@@H]1CN(S(C)(=O)=O)C2`, for which the cytotoxicity at 10 µM is -16.1%.

In the case of `O=C(c1ccsc1)N1C[C@@H]2C[C@@H](c3nnc(C4CC4)o3)O[C@@H]2C1`, the cytotoxicity at 10 µM was -6.15%.

As for `CO[C@@H]1CC[C@H]2[C@H]1OCCN2C(=O)C1=CCCC1`, the cytotoxicity at 10 µM is -6.34%.

Turning to `COCCCNC(=O)C(C)n1cc(Br)cn1` (centres undefined), the cytotoxicity at 10 µM was 12.2%.

`CC1CCC(NC(=O)c2nn(C)cc2I)CC1` (centres undefined): the cytotoxicity at 10 µM is 11.8%.

Regarding `CN(C)S(=O)(=O)N1CCC(c2ccncc2)CC1`, the cytotoxicity at 10 µM is -27.6%.

As for `c1ccc(N2CCOC(Cc3cccnc3)C2)cc1` (centres undefined), the cytotoxicity at 10 µM is -26.3%.

For `CCn1cc(NC(=O)N2CCN(CCSc3ccccc3)CC2)cn1`, the cytotoxicity at 10 µM is -0.095%.

Take `CC(c1cccc(Cl)c1)N1CCN(S(C)(=O)=O)CC1` (centres undefined): the cytotoxicity at 10 µM worked out at 1.81%.

As to `CS(=O)(=O)c1ccc(NCc2ccc(F)cc2)cn1`, the cytotoxicity at 10 µM is 8.08%.

As to `O=c1cc(CN(CCO)C2CC2)nc2ccccn12`, the cytotoxicity at 10 µM was -1.05%.

On to `CN(C)C(=O)Cc1ccc(NCc2nccn2C)cc1`, for which the cytotoxicity at 10 µM is -8.73%.

Consider `CCCN(Cc1cnn(C)c1)S(=O)(=O)c1ccc(F)c(C#N)c1`, for which the cytotoxicity at 10 µM is 6.69%.

`OCc1cccc(CNCc2cccc3c2OCCO3)c1`: the cytotoxicity at 10 µM was 4.25%.

On to `CC(O)CN1CCC(CNCc2cn(-c3ccccc3)nn2)CC1` (centres undefined), for which the cytotoxicity at 10 µM was 3.31%.

As for `N#Cc1ccnc(N2CCN(C3CCOC3=O)CC2)c1` (centres undefined), the cytotoxicity at 10 µM was -1.98%.

Turning to `Cc1cc(C(=O)NCC(O)CN2CCCC2=O)ccc1F` (centres undefined), the cytotoxicity at 10 µM came out at 5.24%.

On to `Cc1nc(CN2CCN(CCCc3nc4ccccc4o3)CC2)no1`, for which the cytotoxicity at 10 µM came out at 9.13%.

With `Cc1nc(CN2CCN(CCCc3ccccc3)CC2)no1`, the cytotoxicity at 10 µM is 11.7%.

As for `Cc1noc(C(C)N(C)Cc2ccco2)n1` (centres undefined), the cytotoxicity at 10 µM was 6.6%.

With `O=C(NCCc1cccnc1)NC1CCOC2(CCCCC2)C1` (centres undefined), the cytotoxicity at 10 µM was -16.3%.

In the case of `COCCC(=O)N1CCC(Nc2ncc(Cl)cn2)CC1`, the cytotoxicity at 10 µM was -6.74%.

Consider `COc1ccc(Oc2ccc(CNC(=O)C3CCS(=O)(=O)C3)cn2)cc1` (centres undefined), for which the cytotoxicity at 10 µM was -2.22%.

`CN(C)c1nccc(CNC(=O)NC(C)(C)C)n1`: the cytotoxicity at 10 µM is -7.36%.

For `CCN(CC1CN(Cc2ccccn2)CCO1)c1cccnn1` (centres undefined), the cytotoxicity at 10 µM is -6.95%.

In the case of `CC(=O)Nc1ccc(CN2CCOC2=O)cc1`, the cytotoxicity at 10 µM was -6.24%.

Regarding `CCc1nc(CN(C)C2CCN(Cc3nc(C4CC4)no3)C2)no1` (centres undefined), the cytotoxicity at 10 µM amounted to 14.9%.

Turning to `COc1ncc(C)cc1NC(=O)COc1ccccc1F`, the cytotoxicity at 10 µM is -9.52%.

Consider `O=C(NCCNc1cncc(Br)c1)c1ccc(O)cc1`, for which the cytotoxicity at 10 µM worked out at 3.73%.

On to `O=C(Nc1ccc(F)cc1)C1CCc2ccccc2N1` (centres undefined), for which the cytotoxicity at 10 µM is 2.4%.

With `CCOc1nnc(CN(Cc2ccccc2)CC(O)c2ccco2)s1` (centres undefined), the cytotoxicity at 10 µM was -1.57%.

For `COCCCNC(=O)Nc1cccc(Cl)c1-n1cccn1`, the cytotoxicity at 10 µM worked out at 1.13%.

`Cn1nnnc1SCCC(=O)NCC(C)(C)c1ccccc1F`: the cytotoxicity at 10 µM is 5.68%.

Regarding `CN(C)C1CN(C(=O)Nc2cccc(OC(F)F)c2)C1`, the cytotoxicity at 10 µM was -0.317%.

As for `N#Cc1cnc(NCc2ccc(C(=O)NC3CC3)cc2)c(Cl)c1`, the cytotoxicity at 10 µM was -0.18%.

In the case of `Brc1cnc(NCc2ccccc2N2CCOCC2)nc1`, the cytotoxicity at 10 µM worked out at 1.3%.

On to `COc1cncc(N2CCN(Cc3ccncc3Cl)CC2)n1`, for which the cytotoxicity at 10 µM is 1.66%.

With `O=C(c1c(O)cnc2ccccc12)N1CCN(CC(F)F)CC1`, the cytotoxicity at 10 µM is -2.22%.

Take `CCOc1ccc(CN(C)C(=O)COc2ccc(C)nc2)cc1`: the cytotoxicity at 10 µM worked out at 22.7%.

Turning to `CN1CCN(S(=O)(=O)c2cncc(F)c2)c2ccccc2C1`, the cytotoxicity at 10 µM is -3.69%.

For the compound `CN(CC(C)(C)O)C(=O)Nc1ccc(F)c(-n2cccc2)c1`, the cytotoxicity at 10 µM is -9.3%.

Take `COc1cc(CN(C)C(=O)NCCC2CCCO2)ccc1SC` (centres undefined): the cytotoxicity at 10 µM was -13.8%.

Regarding `COc1cccc(CN(C)Cc2ccc(C#N)cc2)c1OC`, the cytotoxicity at 10 µM is -8.34%.

Take `CN(C)CCn1c(=O)oc2ccc(NC(=O)c3cc(Cl)c[nH]3)cc21`: the cytotoxicity at 10 µM amounted to 6.79%.

As to `NS(=O)(=O)CCNC(=O)c1ccc(-c2ccc(F)cc2)cc1F`, the cytotoxicity at 10 µM is -3.62%.

As to `CC(COc1ccc(F)cc1F)NC(=O)NCCN1CCOCC1` (centres undefined), the cytotoxicity at 10 µM is -10.9%.

For `CN(C)C(=O)N1CCCC2(CCN(c3ccsc3)C2=O)C1` (centres undefined), the cytotoxicity at 10 µM is -72.5%.

Regarding `CC(C)[C@H](CO)Nc1nccc(-c2c[nH]nc2-c2ccncc2)n1`, the cytotoxicity at 10 µM was -4.66%.

On to `Cc1nc(N(C)C)ncc1C(=O)NCCc1csc(-c2cnccn2)n1`, for which the cytotoxicity at 10 µM is -5%.

As for `CCC[C@@H]1CN(c2cncc(C(=O)N3CCOCC3)n2)C[C@H]1N(C)C`, the cytotoxicity at 10 µM came out at 4.63%.

Take `COc1cccc(Cn2ncnc2CCSC)c1`: the cytotoxicity at 10 µM was -1.22%.

In the case of `Cc1noc(C)c1CCCNC(=O)C1CCN(C(C)C)CC1`, the cytotoxicity at 10 µM was -7.01%.

Turning to `Cc1cc(C)c(C(=O)N[C@H](C(N)=O)c2ccccc2)c(=O)[nH]1`, the cytotoxicity at 10 µM is -2.06%.

Turning to `CC(C)c1noc(C2CCCN2S(=O)(=O)N2CCCCCC2)n1` (centres undefined), the cytotoxicity at 10 µM was found to be 4.73%.

As for `CCCN1CCN(C(=O)Nc2ccccc2Cl)[C@H]2CS(=O)(=O)C[C@H]21`, the cytotoxicity at 10 µM is 1.54%.

Turning to `CC(C)NS(=O)(=O)c1cc(C(=O)O)cc(-c2ccccc2CO)c1`, the cytotoxicity at 10 µM stood at 0.555%.

As for `COCCNS(=O)(=O)c1cccc2c1CN(C(=O)c1cnccn1)CC2`, the cytotoxicity at 10 µM was -0.432%.

Consider `CC(=O)N1CCc2c(nc(-c3cccnc3)nc2N(C)CC(O)CO)C1` (centres undefined), for which the cytotoxicity at 10 µM was -2.03%.

In the case of `CCC(NC(=O)c1cnc(-c2cccnc2)nc1)c1ccnn1C` (centres undefined), the cytotoxicity at 10 µM was -2.11%.

Consider `Cc1nccn1CCN(C)C(=O)c1cn(-c2ccccc2)nn1`, for which the cytotoxicity at 10 µM was -0.651%.

`Cc1nc2sccn2c1C(=O)N1CCc2c(nc(N)[nH]c2=O)C1`: the cytotoxicity at 10 µM is -3.22%.

As for `CN(C)C(=O)N1CCN(Cc2ccccc2)[C@@H]2CS(=O)(=O)C[C@@H]21`, the cytotoxicity at 10 µM is -12.6%.

For the compound `CCn1c(CN2CCCC2)nnc1C1CCN(Cc2ccc(C)o2)CC1`, the cytotoxicity at 10 µM was -14.8%.

For the compound `CCC(OC)C(=O)N1CCc2nc(NC)nc(C(=O)N3CCCC3)c2C1` (centres undefined), the cytotoxicity at 10 µM is -18.3%.

Turning to `CN1CCC(c2nnc(CN3CCC(O)CC3)n2C)CC1`, the cytotoxicity at 10 µM is -8.94%.

Take `Cc1ccc(CNC(=O)Nc2nccs2)cn1`: the cytotoxicity at 10 µM is -23.8%.

Regarding `N#Cc1ccc(CN2CCCCC2Cn2cccn2)cc1` (centres undefined), the cytotoxicity at 10 µM is -8.96%.

`NC(=O)c1cccc(C(=O)N2CCCC(n3ccnc3)C2)c1` (centres undefined): the cytotoxicity at 10 µM was -14%.

With `CC(C)c1noc(CN2CCN(C(=O)c3cccc(F)c3)CC2)n1`, the cytotoxicity at 10 µM was -4.27%.

As for `Cc1nn(C)c(N(C)C)c1CNCc1cccc(Cn2ccnc2)c1`, the cytotoxicity at 10 µM is -12%.

With `CCS(=O)(=O)N1CCC(NC(=O)c2ccccc2O)CC1`, the cytotoxicity at 10 µM was -7.27%.

For `Cc1ccc2oc(C(=O)N3CCCC(n4cccn4)C3)cc2n1` (centres undefined), the cytotoxicity at 10 µM was -3.89%.

Turning to `CCCc1nc(CN2CCCC2c2cnn(C)c2)cs1` (centres undefined), the cytotoxicity at 10 µM came out at 0.441%.

On to `Cc1nc(C)n(CC2CCCN2CCOc2ccc(F)cc2)n1` (centres undefined), for which the cytotoxicity at 10 µM came to 3.06%.

For `Cn1c(C2CC2)nc2c1CCN(CC(=O)Nc1ccncc1)C2`, the cytotoxicity at 10 µM is -11.8%.

For the compound `CC1CN(C)CCN1Cc1cccc(C(=O)N(C)C)c1` (centres undefined), the cytotoxicity at 10 µM was -0.192%.

Regarding `CC(C)n1ccnc1CN1CCCN(C(=O)CC2CCCO2)CC1` (centres undefined), the cytotoxicity at 10 µM is -12.8%.

In the case of `COCCOc1cccc(C(=O)N2CCCCC2c2nccs2)c1` (centres undefined), the cytotoxicity at 10 µM was -9.5%.

Regarding `Cc1ccc(OCCN(C)C(C)c2cccc(S(N)(=O)=O)c2)cc1` (centres undefined), the cytotoxicity at 10 µM was -29.3%.

On to `Cc1ccoc1C(=O)NC1CCN(C(=O)Nc2ccccn2)CC1`, for which the cytotoxicity at 10 µM came to 1.97%.

On to `CCc1nc(C2CCCN(C(=O)c3ccc(OC)cc3)C2)no1` (centres undefined), for which the cytotoxicity at 10 µM was -15.6%.

`CC(O)CN1CCN(C(=O)c2cccc3[nH]ncc23)CC1` (centres undefined): the cytotoxicity at 10 µM was -20.5%.

For the compound `CCc1cnc(CN(C(C)=O)C2CCN(CCc3cnn(C)c3)C2)o1` (centres undefined), the cytotoxicity at 10 µM was -5.85%.

For the compound `O=C(CN1CCCCC1Cn1cncn1)NCc1ccccn1` (centres undefined), the cytotoxicity at 10 µM is -4.02%.

For `CNC(=O)[C@@H]1CN(C(=O)C2CCC2)C[C@H]1c1ccnc(N2CCCC2)n1`, the cytotoxicity at 10 µM was -3.21%.

On to `COc1cccc(N2C(=O)CC3(CCCNC3)C2=O)c1` (centres undefined), for which the cytotoxicity at 10 µM worked out at 1.52%.

Regarding `Cn1cc(CN2CCC(F)(F)C3(CCN(c4cnccn4)C3)C2)cn1` (centres undefined), the cytotoxicity at 10 µM was -9.93%.

For `CNc1nc2cn(CCc3ccccc3)c(=O)c-2c[nH]1`, the cytotoxicity at 10 µM was 7.77%.
